A selection: hits, their analogues and other compounds. The true share with any hit is near 1.4%.
H9c2 TAG inh: triacylglycerol accumulation inhibition. inhibition, % at 12.5 µM. 230,000 tested, 0.66% active. H9c2 cells, Nile Red lipid (TAG) fluorescence; cells loaded with 200 µM oleic acid;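 active = pattern-corrected inhibition of lipid staining of at least 50% with the nuclear-stain viability signal not falling by more than 50%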;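 note: 0% = DMSO wells and 100% = triacsin C control wells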
DDE Tn6 FP inh: DD(E)-Tn6 binding inhibition, primary FP screen; Fibrin DD(E) TRITC-Tn6 fluorescence polarization displacement; inhibition, % at 8.3 µM; 370,000 tested, 0.21% active; AID 720509;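 active = inhibition above a per-campaign cutoff: mean of compounds within control limits plus 3 SD, cut at about 15% in these data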;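 note: 0% = median of all compound wells on the plate and 100% = blocking peptide control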
DAGLB inh: blocks human DAGLB lipase activity; Q8NCG7; HEK293T DAGLB membrane lysate, EnzChek fluorogenic substrate; inhibition, % at 5.17 µM; 340,000 tested, 0.059% active; in the data active = inhibition above about 34%;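 note: 0% = enzyme with vehicle and 100% = wells lacking enzyme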
Target sequence (Q8NCG7 whole entry, looked up): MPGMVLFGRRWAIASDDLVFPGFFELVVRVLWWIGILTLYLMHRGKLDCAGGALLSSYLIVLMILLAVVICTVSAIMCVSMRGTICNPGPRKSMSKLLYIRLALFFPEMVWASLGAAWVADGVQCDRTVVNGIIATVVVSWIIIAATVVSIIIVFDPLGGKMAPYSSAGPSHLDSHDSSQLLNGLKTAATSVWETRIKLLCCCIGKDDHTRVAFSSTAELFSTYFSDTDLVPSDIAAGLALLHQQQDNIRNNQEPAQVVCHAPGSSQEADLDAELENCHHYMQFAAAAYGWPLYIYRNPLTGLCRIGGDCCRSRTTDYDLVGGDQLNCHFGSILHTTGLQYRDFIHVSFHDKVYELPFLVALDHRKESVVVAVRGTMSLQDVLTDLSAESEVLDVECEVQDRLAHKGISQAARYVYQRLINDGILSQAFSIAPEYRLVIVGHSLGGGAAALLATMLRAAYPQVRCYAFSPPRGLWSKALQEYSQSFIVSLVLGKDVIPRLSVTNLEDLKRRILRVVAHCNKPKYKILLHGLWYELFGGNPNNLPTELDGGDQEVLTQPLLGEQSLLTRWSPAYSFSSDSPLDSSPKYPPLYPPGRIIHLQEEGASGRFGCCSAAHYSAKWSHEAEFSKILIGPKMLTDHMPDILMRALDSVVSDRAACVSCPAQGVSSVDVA
DDE Tn7 FP inh: inhibitors of Tn7 peptide binding to human fibrin DD(E); FP displacement of FITC-Tn7 peptide from fibrin DD(E); 0% = median of compound wells per plate; 370,000 tested, 0.13% active; AID 720508; inhibition, % at 8.3 µM; P02675;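 active = inhibition above the mean of compounds falling within the control limits plus 3 SD of them, cut at about 14% in these data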;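 note: 0% = plate median of compound wells and 100% = 10 µM Aha-Tn7 peptide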
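Measure: % inhibition scaled between sample-field median and high-control FP; Test system: human fibrin DD(E); Quantity: 2 µM final DD(E) protein; Doses: one dose, 8.3 µM nominal; Schedule: compound with protein 10 min, then 3 h after probe, room temperature; Detection: fluorescence polarization; Medium: Tris buffer with calcium and detergent, pH 7.8.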
MT1-MMP act inh: MT1-MMP (human) activation inhibition; P50281; GFP/RFP ratio change, % at 20 µM; HT1080 RFP-PRO-GFP cells, GFP/RFP ratio fluorescence, overnight; percent of plate control window, DMSO zero; 360,000 tested, 0.061% active;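 active = GFP/RFP ratio change of at least 30% with cell ATP level not reduced by more than half and red fluorescence within 50% of control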
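Read-out: GFP/RFP fluorescence ratio; Test system: RFP-PRO-GFP reporter HT1080 cells; Compound dosing: single-point 20 µM compound, 1% DMSO; Times: overnight compound exposure at 37 °C.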
Cardio protect: protects H9c2 cardiomyocytes from peroxide injury | H2O2 injury protection, ATPLite, 2 h | protection from H2O2 cell death, % at 20 µM | 360,000 tested, 0.63% active | AID 588492;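 active = compounds giving at least 50% protection of heart cells from peroxide-induced death in the single-dose screen, raw or plate-pattern-corrected value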;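 note: 0% = DMSO wells with peroxide and 100% = DMSO wells without peroxide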
* = called active by the depositor; . = no result given.

SMILES | H9c2 TAG inh | DDE Tn6 FP inh | DAGLB inh | DDE Tn7 FP inh | MT1-MMP act inh | Cardio protect
C=C1C(=O)O[C@@H]2C[C@@H](C)[C@@H]3C=CC(=O)[C@@]3(C)[C@@H](O)[C@H]12 | 72.0* | -6.2 | 1.0 | -1.5 | -13.5 | -36.9
N=c1c2c(-c3ccccc3)c(-c3ccccc3)n(Cc3ccccc3)c2ncn1C1CCC(O)CC1 (centres undefined) | . | -4.7 | . | -9.4 | . | .
O=C(CN1C(=O)CN=C(c2ccccc2)c2cc(Cl)ccc21)NC1CCCCC1 | . | 1.9 | . | -6.8 | . | .
O=C(NCCN1CCC2(CC1)C(=O)NCN2c1ccccc1)c1ccc(Cl)c(Cl)c1 | . | 3.2 | . | 1.1 | . | .
CCCCC1(CCCC)C(=O)NC(=Nc2cccc(C)c2)NC1=O | -13.1 | 5.5 | 1.5 | -3.4 | -16.7 | -6.4
CC(O)C1C=CC=CC(=O)OC2CC3OC4C5OC5(C)CCC4(COC(=O)C4OC4(C)C(O)CO1)C2(C)C31CO1 (centres undefined) | 117.9 | -1.2 | 0.8 | 1.2 | -38.1 | -1.7
CCOC(=O)c1cccc(C2=C(CNC(=O)c3cccnc3)[C@H]3CC[C@@H](C2)N3Cc2ccccc2)c1 | 8.6 | 0.2 | -0.6 | -0.3 | 11.1 | 55.2*
CC(=O)OC1C(=O)OCC23CCC4(C)OC4C2OC2CC(OC(=O)C=CC=CC(=O)OCCC1C)C3(C)C21CO1 (centres undefined) | 130.9 | -5.2 | -2.7 | 1.3 | -35.5 | 55.8*
O=c1c2ccccc2nc(-c2cccs2)n1-c1ccccc1 | 2.6 | 4.8 | -2.6 | -1.5 | -5.1 | 3.6
CC[C@@H](O)C[C@H]1CCC[C@@]2(C[C@@H]3OC(=O)/C=C/[C@@](C)(O)[C@@H](O)[C@H](C)[C@@H](O)[C@H](OC4CCC(N(C)C)C(C)O4)[C@@H](O)[C@](C)(O)CCCCC/C=C/[C@@H]4CC(C)(C)O[C@@]4(O)C[C@H](O2)[C@H]3C)O1 (some centres undefined) | 57.6* | -0.3 | -0.3 | -6.8 | 14.7 | -15.9
COC(COC(N)=O)C1=C(N2CC2)C(=O)C(C)=C(N2CC2)C1=O (centres undefined) | 59.7* | -4.8 | -0.2 | 4.7 | 9.2 | -7.7
CC1=CC2OC3CC4OC(=O)C=CC=CC(C(C)O)OCC(O)C(C)CC(=O)OCC2(CC1O)C4(C)C31CO1 (centres undefined) | 113.7 | -1.2 | -1.6 | 0.0 | -38.3 | 8.2
CC1=CC2OC3CC4OC(=O)C=CC=CC(=O)OCCC(C)C(O)C(=O)OCC2(CC1O)C4(C)C31CO1 (centres undefined) | 117.7 | . | 2.2 | . | -40.2 | 53.7*
CN1C(=O)CCS(=O)(=O)C1c1ccc(Cl)cc1 (centres undefined) | . | -0.5 | . | 1.3 | . | .
CCC(C)N1C(=O)NC(=O)C2(Cc3c(ccc4ccccc34)N(C)C2)C1=O (centres undefined) | -14.0 | -3.0 | 4.3 | 0.9 | -6.6 | 68.6*
CO[C@H]([C@H](C)/C=C/N(C)C=O)[C@@H](C)C(=O)CC[C@H](C)[C@H](O)[C@H](C)[C@H]1OC(=O)/C=C/C(C)=C/[C@H](O)[C@H](OC)C[C@@H]2C=CC[C@@H](C[C@H](OC)[C@@H](CO)[C@@H](OC)C[C@@H](OC)[C@@H]1C)O2 | . | 0.5 | . | -7.6 | . | .
O=C(NCCN1CCC2(CC1)C(=O)NCN2c1ccccc1)c1ccc(OC(F)(F)F)cc1 | . | 0.8 | . | 5.8 | . | .
CC[n+]1c(-c2ccccc2)c2cc(N)ccc2c2ccc(N)cc21 | 2.7 | 55.9* | 3.4 | 6.2 | 65.1 | -10.7
COc1cc2nc(CN3CC=C(c4ccccc4)CC3)[nH]c(=O)c2cc1OC | 73.2* | 4.9 | -3.2 | -1.9 | -10.6 | -5.7
N#CC1c2ccccc2-n2nncc2CN1C(=O)c1ccc([N+](=O)[O-])o1 (centres undefined) | . | 2.2 | . | -2.6 | . | .
Cc1cccc(N=C2c3cc([N+](=O)[O-])ccc3-c3c2cc([N+](=O)[O-])cc3[N+](=O)[O-])c1 | 61.8* | -3.4 | 4.9 | -5.3 | 14.8 | -18.8
NC(N)=N/N=C/c1cn(-c2ccccc2)nc1-c1cccs1 | 123.7* | -8.2 | 3.5 | -2.6 | 5.1 | -30.6

Bioassay records (PubChem)
